From the M2OR odorant receptor database

Legend:
Details in all cases: stereoisomer not certain
[1] = target: Or5an6 (Mus musculus) (UniProt Q8VFV4)
Outline: (§1)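 Assay methods differ from source to source, frequently being transient luciferase assays in mammalian cell lines. For each receptor–molecule pair, the label responsive (active) applies when the original authors judged the measured signal statistically different from baseline, and non-responsive (inactive) applies otherwise.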

[2] = target: T1, UniProt E9Q9Z6
T1 sequence (whole entry): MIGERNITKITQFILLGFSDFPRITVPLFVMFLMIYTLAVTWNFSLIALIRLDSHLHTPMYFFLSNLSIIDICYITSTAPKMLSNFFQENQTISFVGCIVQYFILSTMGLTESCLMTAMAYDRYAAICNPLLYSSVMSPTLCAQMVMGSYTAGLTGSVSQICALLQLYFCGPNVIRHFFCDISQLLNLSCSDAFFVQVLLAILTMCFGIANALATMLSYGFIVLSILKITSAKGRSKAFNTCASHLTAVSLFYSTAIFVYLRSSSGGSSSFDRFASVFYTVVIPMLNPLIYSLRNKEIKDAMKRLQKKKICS
Outline: as §1

[3] = target: T2, Or1m1 (Mus musculus) (UniProt Q8VFM9)
T2 sequence (whole entry): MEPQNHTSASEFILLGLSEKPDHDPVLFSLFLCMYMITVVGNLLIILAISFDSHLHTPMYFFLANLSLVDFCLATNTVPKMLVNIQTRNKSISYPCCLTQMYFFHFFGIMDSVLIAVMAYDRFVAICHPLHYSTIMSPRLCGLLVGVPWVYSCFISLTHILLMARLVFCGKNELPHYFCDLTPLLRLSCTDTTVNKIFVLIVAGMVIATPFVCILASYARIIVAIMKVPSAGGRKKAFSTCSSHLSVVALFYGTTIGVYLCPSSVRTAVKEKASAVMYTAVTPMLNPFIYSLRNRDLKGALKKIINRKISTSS
Outline: as §1

[4] = target: T3, Or5ar1 (Mus musculus) (UniProt Q8VGS3)
T3 sequence (whole entry): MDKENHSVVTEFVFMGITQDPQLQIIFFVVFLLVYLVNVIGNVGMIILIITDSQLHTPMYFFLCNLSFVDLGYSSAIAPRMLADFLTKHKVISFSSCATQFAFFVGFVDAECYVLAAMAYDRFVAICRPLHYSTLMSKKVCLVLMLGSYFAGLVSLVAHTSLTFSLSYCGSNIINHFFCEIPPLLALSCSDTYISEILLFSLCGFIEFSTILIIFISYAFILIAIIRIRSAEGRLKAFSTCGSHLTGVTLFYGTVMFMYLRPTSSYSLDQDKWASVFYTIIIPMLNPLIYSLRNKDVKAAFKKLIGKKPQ
Outline: as §1

[5] = target: T4, UniProt A2ATE5
T4 sequence (whole entry): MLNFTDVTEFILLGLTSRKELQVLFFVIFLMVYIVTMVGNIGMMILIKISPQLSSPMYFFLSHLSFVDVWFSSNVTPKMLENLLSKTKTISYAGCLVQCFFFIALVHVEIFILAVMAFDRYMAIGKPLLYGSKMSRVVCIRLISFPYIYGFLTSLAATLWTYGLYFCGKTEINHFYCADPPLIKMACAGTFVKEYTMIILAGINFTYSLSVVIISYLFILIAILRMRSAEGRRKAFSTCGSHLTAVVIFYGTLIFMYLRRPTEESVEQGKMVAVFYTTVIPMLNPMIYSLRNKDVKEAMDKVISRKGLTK
Outline: as §1

[6] = target: T5, UniProt A2AVB0
T5 sequence (whole entry): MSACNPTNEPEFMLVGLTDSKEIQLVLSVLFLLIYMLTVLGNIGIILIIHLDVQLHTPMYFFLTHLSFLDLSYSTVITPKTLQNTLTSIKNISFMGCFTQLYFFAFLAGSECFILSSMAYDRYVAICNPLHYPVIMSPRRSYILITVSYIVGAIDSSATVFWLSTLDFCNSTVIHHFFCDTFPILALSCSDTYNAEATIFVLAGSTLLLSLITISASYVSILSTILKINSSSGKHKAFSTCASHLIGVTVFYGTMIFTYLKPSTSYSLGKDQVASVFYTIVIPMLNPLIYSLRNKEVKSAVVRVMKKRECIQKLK
Outline: as §1

[7] = target: T6, UniProt E9PVX1
T6 sequence (whole entry): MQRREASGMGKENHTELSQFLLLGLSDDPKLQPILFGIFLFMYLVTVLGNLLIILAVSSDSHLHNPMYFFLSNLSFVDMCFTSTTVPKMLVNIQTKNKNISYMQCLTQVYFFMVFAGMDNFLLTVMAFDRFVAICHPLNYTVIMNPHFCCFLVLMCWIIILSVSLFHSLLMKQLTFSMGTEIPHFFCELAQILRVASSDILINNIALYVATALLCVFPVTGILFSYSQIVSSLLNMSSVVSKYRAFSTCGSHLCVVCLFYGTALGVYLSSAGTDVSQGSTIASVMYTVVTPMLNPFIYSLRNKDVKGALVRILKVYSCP
Outline: as §1

[8] = target: T7, UniProt E9PZ66
T7 sequence (whole entry): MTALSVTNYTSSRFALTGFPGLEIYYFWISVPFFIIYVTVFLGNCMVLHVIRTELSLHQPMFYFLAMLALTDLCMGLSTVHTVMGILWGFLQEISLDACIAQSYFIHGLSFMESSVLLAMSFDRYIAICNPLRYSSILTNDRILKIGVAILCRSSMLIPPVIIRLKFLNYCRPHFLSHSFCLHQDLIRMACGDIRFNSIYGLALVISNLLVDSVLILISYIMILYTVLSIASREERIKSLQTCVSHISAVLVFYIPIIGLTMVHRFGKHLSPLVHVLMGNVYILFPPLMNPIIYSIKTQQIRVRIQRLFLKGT
Outline: as §1

[9] = target: T8, UniProt E9Q4X7
T8 sequence (whole entry): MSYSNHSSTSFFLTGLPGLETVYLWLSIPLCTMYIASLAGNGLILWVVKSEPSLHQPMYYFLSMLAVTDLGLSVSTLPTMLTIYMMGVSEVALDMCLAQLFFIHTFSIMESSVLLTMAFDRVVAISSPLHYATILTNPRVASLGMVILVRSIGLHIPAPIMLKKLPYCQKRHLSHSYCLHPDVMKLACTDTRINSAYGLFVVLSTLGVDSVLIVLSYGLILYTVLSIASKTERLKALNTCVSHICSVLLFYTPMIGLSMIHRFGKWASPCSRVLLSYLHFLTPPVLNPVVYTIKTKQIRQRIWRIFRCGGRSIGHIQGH
Outline: as §1

[10] = target: T9, UniProt E9Q546
T9 sequence (whole entry): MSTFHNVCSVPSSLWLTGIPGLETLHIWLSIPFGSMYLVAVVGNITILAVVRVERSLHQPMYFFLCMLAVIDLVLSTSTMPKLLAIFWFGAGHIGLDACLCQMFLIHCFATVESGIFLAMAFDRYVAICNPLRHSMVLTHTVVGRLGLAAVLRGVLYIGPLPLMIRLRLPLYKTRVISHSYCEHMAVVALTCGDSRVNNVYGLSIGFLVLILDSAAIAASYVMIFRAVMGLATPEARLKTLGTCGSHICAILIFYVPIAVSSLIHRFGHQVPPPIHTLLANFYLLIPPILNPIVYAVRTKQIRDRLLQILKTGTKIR
Outline: as §1

[11] = target: T10, UniProt E9Q6Z7
T10 sequence (whole entry): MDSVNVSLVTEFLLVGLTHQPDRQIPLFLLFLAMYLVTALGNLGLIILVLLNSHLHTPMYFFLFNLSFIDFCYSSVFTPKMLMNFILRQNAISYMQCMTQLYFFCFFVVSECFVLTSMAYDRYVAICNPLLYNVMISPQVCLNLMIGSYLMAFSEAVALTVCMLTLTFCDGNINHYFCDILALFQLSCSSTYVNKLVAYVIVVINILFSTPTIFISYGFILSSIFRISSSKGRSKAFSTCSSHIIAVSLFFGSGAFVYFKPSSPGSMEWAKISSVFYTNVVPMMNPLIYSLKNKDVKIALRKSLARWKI
Outline: as §1

[12] = target: T11, UniProt L7MU75
T11 sequence (whole entry): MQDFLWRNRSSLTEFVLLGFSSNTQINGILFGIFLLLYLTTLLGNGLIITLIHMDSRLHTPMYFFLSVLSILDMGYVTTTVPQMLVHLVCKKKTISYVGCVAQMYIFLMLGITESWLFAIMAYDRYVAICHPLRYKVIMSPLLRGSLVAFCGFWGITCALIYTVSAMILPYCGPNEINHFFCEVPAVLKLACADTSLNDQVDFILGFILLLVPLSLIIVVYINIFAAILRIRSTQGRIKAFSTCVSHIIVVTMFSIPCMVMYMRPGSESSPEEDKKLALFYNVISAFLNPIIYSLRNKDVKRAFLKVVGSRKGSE
Outline: as §1

[13] = target: T12, Or2c1 (Mus musculus) (UniProt P23275)
T12 sequence (whole entry): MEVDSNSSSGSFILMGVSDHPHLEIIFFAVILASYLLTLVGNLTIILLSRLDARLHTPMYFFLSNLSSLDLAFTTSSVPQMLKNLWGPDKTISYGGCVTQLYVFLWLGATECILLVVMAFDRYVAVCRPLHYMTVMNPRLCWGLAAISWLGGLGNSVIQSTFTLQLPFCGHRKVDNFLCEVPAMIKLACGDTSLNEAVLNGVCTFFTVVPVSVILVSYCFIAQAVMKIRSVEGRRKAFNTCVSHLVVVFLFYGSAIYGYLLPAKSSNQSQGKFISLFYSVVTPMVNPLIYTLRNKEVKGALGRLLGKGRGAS
Outline: as §1

[14] = target: T13, Or5p80 (Mus musculus) (UniProt Q8VG42)
T13 sequence (whole entry): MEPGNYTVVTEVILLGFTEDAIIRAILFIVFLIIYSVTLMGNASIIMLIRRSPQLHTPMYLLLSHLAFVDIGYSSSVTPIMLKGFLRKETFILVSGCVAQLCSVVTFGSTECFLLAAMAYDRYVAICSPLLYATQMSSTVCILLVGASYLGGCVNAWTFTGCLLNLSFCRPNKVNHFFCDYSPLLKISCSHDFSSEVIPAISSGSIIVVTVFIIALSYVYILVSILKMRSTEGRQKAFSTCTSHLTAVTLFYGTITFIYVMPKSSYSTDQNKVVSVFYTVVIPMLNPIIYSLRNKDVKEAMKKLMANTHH
Outline: as §1

[15] = target: T14, Or7a40 (Mus musculus) (UniProt Q9JHB2)
T14 sequence (whole entry): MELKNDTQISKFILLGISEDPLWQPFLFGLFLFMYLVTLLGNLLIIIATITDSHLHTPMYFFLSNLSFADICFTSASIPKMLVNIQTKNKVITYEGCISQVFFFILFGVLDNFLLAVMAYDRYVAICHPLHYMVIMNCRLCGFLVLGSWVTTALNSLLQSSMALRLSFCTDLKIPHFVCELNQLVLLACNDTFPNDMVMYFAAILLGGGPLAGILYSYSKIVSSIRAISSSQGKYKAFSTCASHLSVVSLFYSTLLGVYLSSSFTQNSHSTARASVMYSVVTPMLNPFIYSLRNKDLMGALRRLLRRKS
Outline: as §1

[16] = target: T15, UniProt A2AVB5
T15 sequence (whole entry): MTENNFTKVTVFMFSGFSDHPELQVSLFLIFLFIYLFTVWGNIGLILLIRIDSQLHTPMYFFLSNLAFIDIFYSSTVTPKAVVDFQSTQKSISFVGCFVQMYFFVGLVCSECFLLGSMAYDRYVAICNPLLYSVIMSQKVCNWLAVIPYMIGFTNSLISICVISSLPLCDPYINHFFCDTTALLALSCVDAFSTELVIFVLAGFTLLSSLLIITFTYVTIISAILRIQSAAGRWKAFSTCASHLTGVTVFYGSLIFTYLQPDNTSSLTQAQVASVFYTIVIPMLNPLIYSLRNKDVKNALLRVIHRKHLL
Outline: as §1

[17] = target: T16, UniProt B2RVX8
T16 sequence (whole entry): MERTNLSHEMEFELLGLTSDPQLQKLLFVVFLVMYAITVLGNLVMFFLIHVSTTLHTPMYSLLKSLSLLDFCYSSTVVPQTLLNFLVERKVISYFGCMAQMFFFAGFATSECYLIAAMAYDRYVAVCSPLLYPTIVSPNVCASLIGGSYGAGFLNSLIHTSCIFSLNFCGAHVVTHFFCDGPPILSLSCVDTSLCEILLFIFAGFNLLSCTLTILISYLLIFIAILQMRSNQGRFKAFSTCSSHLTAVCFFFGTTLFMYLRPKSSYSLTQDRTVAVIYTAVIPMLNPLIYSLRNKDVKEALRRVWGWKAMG
Outline: as §1

[18] = target: T17, UniProt K7N609
T17 sequence (whole entry): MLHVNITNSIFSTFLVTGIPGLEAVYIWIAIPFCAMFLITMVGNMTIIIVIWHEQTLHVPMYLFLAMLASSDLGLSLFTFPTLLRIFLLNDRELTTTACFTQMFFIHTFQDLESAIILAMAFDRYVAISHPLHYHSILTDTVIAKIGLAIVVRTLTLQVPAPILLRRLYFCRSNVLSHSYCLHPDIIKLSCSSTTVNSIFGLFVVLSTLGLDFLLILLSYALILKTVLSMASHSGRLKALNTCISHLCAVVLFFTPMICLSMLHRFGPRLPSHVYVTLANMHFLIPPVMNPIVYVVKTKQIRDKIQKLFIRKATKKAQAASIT
Outline: as §1

Chain of Or5an6 (Mus musculus) (Q8VFV4 whole entry): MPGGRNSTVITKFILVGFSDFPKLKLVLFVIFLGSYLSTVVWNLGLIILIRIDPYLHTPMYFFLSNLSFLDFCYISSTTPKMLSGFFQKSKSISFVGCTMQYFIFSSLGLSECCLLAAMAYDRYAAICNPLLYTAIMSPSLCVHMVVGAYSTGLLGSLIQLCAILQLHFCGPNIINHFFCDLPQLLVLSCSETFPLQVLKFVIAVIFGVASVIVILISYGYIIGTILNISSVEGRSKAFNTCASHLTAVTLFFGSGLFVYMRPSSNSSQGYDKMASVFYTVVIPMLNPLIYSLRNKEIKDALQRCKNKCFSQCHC

Row | Structure (SMILES) | odorant receptor agonist call [1] | odorant receptor agonist call [2] | odorant receptor agonist call [3] | odorant receptor agonist call [4] | odorant receptor agonist call [5] | odorant receptor agonist call [6] | odorant receptor agonist call [7] | odorant receptor agonist call [8] | odorant receptor agonist call [9] | odorant receptor agonist call [10] | odorant receptor agonist call [11] | odorant receptor agonist call [12] | odorant receptor agonist call [13] | odorant receptor agonist call [14] | odorant receptor agonist call [15] | odorant receptor agonist call [16] | odorant receptor agonist call [17] | odorant receptor agonist call [18]
1 | Cc1c([N+](=O)[O-])c(C)c([N+](=O)[O-])c(C(C)(C)C)c1[N+](=O)[O-] | active | active |  |  |  |  |  |  |  |  |  |  |  |  |  |  |  | 
2 | CC(C=O)Cc1ccc2c(c1)OCO2 (stereo not drawn) |  |  | inactive | inactive | inactive | inactive | inactive | inactive | inactive | inactive | inactive | inactive |  |  |  |  |  | 
3 | O=c1cc(O)c2ccccc2o1 |  |  | inactive | inactive | inactive | inactive | inactive | inactive | inactive | inactive | inactive | inactive | inactive | inactive | inactive | inactive | inactive | inactive
4 | Cc1ccc(OC(=O)Cc2ccccc2)cc1 |  |  | inactive | inactive | inactive | inactive | inactive | inactive | inactive | inactive | inactive | inactive |  |  |  |  |  | 
